Measured values collected from several papers.
Target: Dual specificity tyrosine-phosphorylation-regulated kinase 3 (DYRK3, Homo sapiens, UniProt O43781)
One construct used (O43781 1-588): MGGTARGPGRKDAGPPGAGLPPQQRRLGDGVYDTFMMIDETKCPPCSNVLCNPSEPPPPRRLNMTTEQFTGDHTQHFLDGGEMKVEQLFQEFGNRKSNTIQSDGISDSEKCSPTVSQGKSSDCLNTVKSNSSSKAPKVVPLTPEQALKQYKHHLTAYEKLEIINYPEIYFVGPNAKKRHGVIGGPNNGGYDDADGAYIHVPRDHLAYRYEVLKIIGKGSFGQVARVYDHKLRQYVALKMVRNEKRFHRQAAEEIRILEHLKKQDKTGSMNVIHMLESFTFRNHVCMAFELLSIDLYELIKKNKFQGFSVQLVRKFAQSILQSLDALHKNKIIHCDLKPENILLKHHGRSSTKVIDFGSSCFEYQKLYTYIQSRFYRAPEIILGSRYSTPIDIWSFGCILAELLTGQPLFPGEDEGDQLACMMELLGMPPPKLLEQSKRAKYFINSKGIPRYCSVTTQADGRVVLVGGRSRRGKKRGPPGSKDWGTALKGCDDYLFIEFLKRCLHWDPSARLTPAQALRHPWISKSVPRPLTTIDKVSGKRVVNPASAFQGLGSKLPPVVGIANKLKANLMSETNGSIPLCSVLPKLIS

Compound	read-out	action	technique	tested at	quantity	value
COc1cccc(CCNc2nc3cc(C(=O)O)ccc3c3cnccc23)c1	enzyme activity	inhibitor	radiometric	1 µM	remaining activity	11%
Cn1cnc(Br)c1C1=CN(c2ncnc3[nH]cnc23)CCS1	enzyme activity	inhibitor	radiometric	50 nM	inhibition	49.8%
O=C(O)c1ccc2c(c1)nc(NCCc1cccc(Cl)c1)c1ncncc12	enzyme activity	inhibitor	radiometric	1 µM	remaining activity	37%
COc1cc2ncnc(Nc3ccc(Oc4ccccc4)c(C)c3C)c2cc1OC	enzyme activity	inhibitor		1 µM	inhibition	-3%
CCCS(=O)(=O)Nc1ccc(F)c(C(=O)c2c[nH]c3ncc(-c4ccc(Cl)cc4)cc23)c1F	enzyme activity	inhibitor		1 µM	inhibition	< 10%
Cc1cc(NC(=O)c2cccc3cc(-c4cccc5[nH]nc(N)c45)ccc23)ccc1F	enzyme activity	inhibitor		0.1 µM	activity vs control	105%
O=C1Nc2ccc(Cl)cc2C1=Cc1cc(Cl)c(O)c(Cl)c1	cell-free assay			0.5 µM	remaining signal	91.8%
CC/C(=N\NC(=O)NCc1cccc(O)c1)c1ccc(O)c(C)c1O	enzyme activity	inhibitor		0.1 µM	inhibition	1.6%
O=C(O)c1ccc2c(c1)nc(Nc1ccc(F)c(Cl)c1)c1ncncc12	enzyme activity	inhibitor	radiometric	1 µM	remaining activity	8%
COc1cc(-c2cc(-c3ccc(N4CCNCC4)cc3)cnc2C)cc(OC)c1OC	enzyme activity	inhibitor		0.1 µM	inhibition	1%
O=C(O)c1ccc2c(c1)nc(NCc1ccccc1)c1ccncc12	enzyme activity	inhibitor	radiometric	1 µM	remaining activity	21%
O=C(Nc1cnn(-c2csc(C(=O)NC3COC3)c2)c1)Nc1ccccc1Cl	enzyme activity	inhibitor		5 µM	remaining activity	93.3%
Cn1cncc1C1=CN(c2ncnc3[nH]cnc23)CCS1	enzyme activity	inhibitor	radiometric	2 µM	inhibition	90.9%
COc1cc(Nc2cnc(C#N)c(O[C@H](C)CN(C)C)n2)ncc1-c1cnn(C)c1	enzyme activity	inhibitor	radiometric	1 µM	remaining activity	98%
